Compound activity deposited in PubChem by Broad Institute.
SIRT5 block – inhibitors of human sirtuin-5 desuccinylase. Q9NXA8. Purified SirT5, succinyl-peptide AMC, trypsin-coupled fluorescence. inhibition, % at 15 µM. 1.1% of 330,000 active; in the data active = inhibition above about 15%; inconclusive = no clear call, values can overlap the other calls
Target sequence (Q9NXA8 whole entry, looked up): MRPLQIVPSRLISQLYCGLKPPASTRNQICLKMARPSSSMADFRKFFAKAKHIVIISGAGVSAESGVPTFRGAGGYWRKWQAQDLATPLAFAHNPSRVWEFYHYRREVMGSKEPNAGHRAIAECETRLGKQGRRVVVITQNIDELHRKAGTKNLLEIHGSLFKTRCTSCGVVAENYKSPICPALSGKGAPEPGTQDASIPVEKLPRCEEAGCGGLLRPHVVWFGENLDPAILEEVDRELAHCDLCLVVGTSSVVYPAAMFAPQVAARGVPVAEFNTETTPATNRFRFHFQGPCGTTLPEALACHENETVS
ARNT TACC3 PPI – disruptors of human ARNT/TACC3 interaction; AlphaScreen His-ARNT PAS-B/GST-TACC3 binding, luminescence; TACC3 fragment carries E629A point mutation; inhibition, % at 9.99 µM; 0.66% of 390,000 active; AID 623870;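 active = mean inhibition of replicates at least 50% and at least half of replicates each reaching 50%; inconclusive = half or more replicates reach 50% but mean below 50%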
FN deposit inh – fibronectin deposition inhibition; 0.086% of 350,000 active; AH1F fibroblasts, Alexa488-fibronectin deposition fluorescence, overnight; inhibition, % at 12.6 µM; AID 743247;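 active = mean inhibition across replicates of 30% or more, regardless of how many single replicates reach that level; inconclusive = mean under 30% yet at least half of replicates reach 30%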
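Assay system: AH1F fibroblast monolayer, labelled fibronectin deposition. Amount: 10000 cells per well. Also added: labelled fibronectin 24 nM. Compound: single-point pinned compound. Incubation: cell attachment 1 h, compound and FN exposure overnight. Detection: fluorescence after three HBSS washes, excitation 485 nm, emission 525 nm. Read-out: inhibition of fibronectin deposition signal.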
DENV2 CPE – protects cells from dengue virus 2 cytopathic effect | DENV2-infected cells, cytopathic effect rescue, plate reader | CPE inhibition, % at 9.99 µM | 1.7% of 350,000 active | AID 651640; in the data active = CPE inhibition above about 20%, passing the limit was not always enough; inconclusive = no clear call, values can overlap the other calls; tested in BHK-21 cells
FGF22 binding – FGF22 (human) thermal shift binding | Q9HCT0 | activity (Tm shift, normalised), % at 9.99 µM | recombinant FGF22 thermal shift, SYPRO orange fluorescence; percent of sucrose octasulfate shift, DMSO zero | 1.5% of 340,000 active;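 active = mean Tm shift, scaled 0 neutral to 100 positive control, at about 1.3% or above, every replicate too, limit read from the data; inconclusive = no clear call, values can overlap the other calls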
Target sequence (Q9HCT0 whole entry, looked up): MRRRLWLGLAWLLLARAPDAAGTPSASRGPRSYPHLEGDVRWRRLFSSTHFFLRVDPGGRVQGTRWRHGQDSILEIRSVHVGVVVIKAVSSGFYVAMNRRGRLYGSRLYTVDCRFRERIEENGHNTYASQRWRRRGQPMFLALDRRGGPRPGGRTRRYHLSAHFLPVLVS
XiGFP reactiv – X-chromosome reactivation activator. XiGFP mouse fibroblasts, % GFP-positive cells imaging, 3 d; cells co-treated with 5-aza-dC sensitizer; scaled so ellipticine positive control = 100%. activation, % at 7.58 µM. 0.055% of 360,000 active. AID 743238;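 active = mean normalized replicate activation at least 10% and every replicate at or above 10%; inconclusive = only one of the two criteria met; inactive = mean below 10% and not all replicates reach 10%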
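Material: SV40-immortalized XiGFP fibroblast cells, line 68-5-11 | Buffer or medium: DMEM containing 5-aza-dC | Dosing: One concentration, pinned | Times: 3 d treatment, 15 min room-temperature fixation | Controls: Ellipticine 6 µM positive control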
Of the large screens only hits and unclear results are named; the others gave an inactive call. Shown are actives, neighbours in structure and some others; about 3.8% of the full set was active somewhere.

Cc1ccc(C2(C)NC(=O)N(CC(=O)Nc3ccccc3C(=O)NC3CCCC3)C2=O)cc1 (stereo not given)	DENV2 CPE 62.2 (no result: FN deposit inh)
O=C(O)c1ccc[n+](Cc2ccc([N+](=O)[O-])cc2)c1	none (no result: ARNT TACC3 PPI)
CCNC(=O)[C@H]1[C@H](CO)[C@H]2Cn3c(ccc(-c4ccc(F)cc4)c3=O)[C@H]2N1C	none (no result: SIRT5 block, ARNT TACC3 PPI, DENV2 CPE, FGF22 binding)
COc1ccc(Cc2n[nH]c(=S)n2-c2cc(C)ccc2C)cc1OC	DENV2 CPE 96 (no result: SIRT5 block, ARNT TACC3 PPI)
O=C(O)c1ccc(NS(=O)(=O)c2ccc3c(c2)C2C=CCC2C(c2ccccc2F)N3)cc1 (stereo not given)	SIRT5 block 51 (no result: FGF22 binding)
CSc1ccc(S(=O)(=O)NC2CC3CCC2C3)cc1 (stereo not given)	DENV2 CPE 37
COC(=O)Nc1ccc(Cn2cc(C(F)(F)F)ccc2=O)cc1	SIRT5 block 17 (no result: ARNT TACC3 PPI)
CC(C)N1CCc2c(sc(NC(=O)c3ccc(C(=O)c4ccccc4)cc3)c2C(N)=O)C1	none
O=C(O)C1CCCCC1C(=O)Nc1ccc(S(=O)(=O)N2CCCC2)cc1 (stereo not given)	SIRT5 block 17 (no result: ARNT TACC3 PPI, FGF22 binding)
Cc1cc(C)cc(NC(=S)NCCSc2ccc(Cl)cc2)c1	FGF22 binding 44
C[C@@H]1CN([C@H](C)CO)C(=O)Cc2cc(NS(=O)(=O)c3cccs3)ccc2O[C@@H]1CN(C)S(=O)(=O)c1ccc(F)cc1	none
COc1ccc(CCNC(=O)c2n[nH]c(=O)c3ccccc23)cc1	none (no result: SIRT5 block, FN deposit inh, DENV2 CPE, FGF22 binding, XiGFP reactiv)
C[C@H]1CN([C@@H](C)CO)C(=O)Cc2cc(NC(=O)Nc3ccc4c(c3)OCO4)ccc2O[C@H]1CN(C)Cc1ccccc1	DENV2 CPE 46.1 (no result: FN deposit inh)
O=C(O)C1C2CCC(CC2)C1C(=O)O (stereo not given)	none
C[C@H]1CN([C@@H](C)CO)C(=O)c2cc(NC(=O)C3CCCCC3)ccc2O[C@H]1CN(C)Cc1ccncc1	DENV2 CPE inconclusive (no result: FN deposit inh)
CNC(=S)NNC(=O)c1ccc2c(c1)OCO2	none (no result: FN deposit inh)
Cc1cccc(NC(=O)CN2C(=O)N/C(=C/c3cc(C)n(C)c3C)C2=O)c1	FGF22 binding 43.8
CCc1cc2c(=O)c(-c3nc4ccccc4n3C)coc2c(CN2CCCCC2)c1O	SIRT5 block 34
CN(C(=O)COC(=O)c1ccc(S(=O)(=O)N2CCOCC2)cc1)c1ccccc1	DENV2 CPE 80.8
Cc1ccccc1NC(=O)c1ccc(OCC(=O)Nc2ccccc2F)cc1	FGF22 binding 43
OC[C@@H]1[C@H](c2ccc(-c3cccc(F)c3)cc2)[C@@H]2CN(CCC(F)(F)F)CCCCN12	DENV2 CPE 41 (no result: FN deposit inh)
Cc1cc(=O)[nH]c(CN2CCOCC2)n1	FGF22 binding 43.1 (no result: FN deposit inh)
CCCN1C[C@H](C)[C@H](OC)CN(C)C(=O)c2cc(NC(=O)c3cccc(OC)c3)ccc2OC[C@H]1C	none (no result: SIRT5 block, ARNT TACC3 PPI, DENV2 CPE, FGF22 binding)
O=C(C1CCCC1)N1CC2(C1)[C@@H](c1ccccc1)[C@@H](CO)N2CC1CCCC1	none (no result: ARNT TACC3 PPI, FGF22 binding)
CCCN1[C@@H]2Cn3c(ccc(C4=CCCCC4)c3=O)[C@H]1[C@@H](C(=O)N1CCc3ccccc3C1)[C@@H]2CO	none (no result: FN deposit inh)
CC1(C)CC(=O)C(CC(=O)Nc2cc(C(F)(F)F)ccc2Cl)C(=O)C1	FGF22 binding 44
O=C(C[C@@H]1C[C@H]2c3cc(NC(=O)Nc4ccc(C(F)(F)F)cc4)ccc3O[C@H]2[C@H](CO)O1)NCc1ccc2c(c1)OCO2	SIRT5 block 27
C/C(=N\NC(=O)C1CCCN(S(=O)(=O)c2ccccc2)C1)c1ccccn1 (stereo not given)	ARNT TACC3 PPI 53 (no result: SIRT5 block, FN deposit inh, DENV2 CPE, FGF22 binding, XiGFP reactiv)
COc1ccc(S(=O)(=O)N(C)C[C@H]2Oc3c(NC(=O)c4cc(C)nn4C)cccc3C(=O)N([C@@H](C)CO)C[C@@H]2C)cc1	none (no result: ARNT TACC3 PPI)
CN1C(=O)c2cc(NS(=O)(=O)c3cccc(F)c3)ccc2OC[C@@H]2O[C@@H](CC(=O)N3CCc4ccccc4C3)CC[C@@H]21	none (no result: SIRT5 block, DENV2 CPE, FGF22 binding)
C[C@H]1CCCCO[C@H](CN(C)Cc2ccc(Cl)c(Cl)c2)[C@@H](C)CN([C@@H](C)CO)C(=O)c2cc(NS(=O)(=O)c3ccccc3)ccc2O1	none (no result: ARNT TACC3 PPI, FN deposit inh)
COc1ccc(C2NCCc3cc(OC)c(OC)cc32)cc1OC (stereo not given)	FN deposit inh active (no result: SIRT5 block, DENV2 CPE, FGF22 binding, XiGFP reactiv)
C[C@@H]1CN([C@H](C)CO)C(=O)c2cc(NS(=O)(=O)c3cn(C)cn3)ccc2O[C@H]1CN(C)Cc1ccc(Cl)c(Cl)c1	none (no result: FN deposit inh)
